Data as given in publication PMC3044235 (Analytical and Bioanalytical Chemistry, 2010).
Where “and” joins values, the source holds several entries; their conditions need not be identical. Equal values may be shown once.

What was measured:
[1] = format: in vivo, human; settings: healthy volunteers, diet rich in fruits, vegetables, tea, and wine
Summary of the method: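 Volunteers on a flavonoid-rich diet also took oral flavonoid/isoflavone tablets; urine was sampled 5 h post-dose. Urine was deproteinised with acetonitrile/methanol, hydrolysed with β-glucuronidase/sulfatase (H. pomatia, pH 4.66, 18 h, 37 °C), cleaned by SPE and run on reversed-phase UHPLC (0.05% TFA/acetonitrile gradient, 25 °C, UV 254 and 280 nm). Amounts came from calibration curves in blank urine; identities were confirmed by HPLC–ESI-MS–MS.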

[2] = format: in vivo, human; settings: for approximate average daily output in urine: assuming the mean 24-h urine volume is 1.4 L; for percentage excreted in urine within 24 h of the administered dose: within 24 h after ingestion of the tablets; for AUC(0-inf) / AUC(0-t) / Tmax / half-life: human, urine, po
Summary of the method: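 Healthy volunteers (21–48 y) took oral flavonoid/isoflavone tablets. Processing: acetonitrile/methanol precipitation, centrifugation, β-glucuronidase/sulfatase (H. pomatia) hydrolysis at pH 4.66 for 18 h at 37 °C, then SPE. Reversed-phase UHPLC used a 0.05% TFA/acetonitrile gradient, UV 254/280 nm, and blank-urine calibration. Kel came from terminal-slope regression; t1/2 = 0.693/Kel.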

[3] = human urine, oral pharmaceutical preparations, n = 6, mean±S.D.

| SMILES | mean concentration in urine [1] | approximate average daily output in urine [2] [mg] | C max, peak concentration in urine [2, 3] | percentage excreted in urine within 24 h of the administered dose [2] [%] | further results |
| --- | --- | --- | --- | --- | --- |
| Oc1cc(O)c2c(c1)OC(c1ccc(O)c(O)c1)C(O)C2 (racemic) [(±)-CA, (±)-catechin] | 5427.34 ng/mL |  |  |  |  |
| COc1cc2c(=O)c(-c3ccc(O)cc3)coc2cc1O[C@@H]1O[C@H](CO)[C@@H](O)[C@H](O)[C@H]1O [GLY, glycitin] |  | ~1.73 | 5482.33 ± 10.78 ng/mL and 5482.3 ± 10.8 ng/mL | 30 | T max, time to reach peak concentration ([2]; human urine, oral pharmaceutical preparations, n = 6): 5 h; AUC(0–t), area under the urine concentration–time curve [2, 3]: 86628.8 ± 1769.0 µg·h/mL; AUC(0–∞), area under the urine concentration–time curve [2, 3]: 86678.1 ± 1766.7 µg·h/mL |
| Oc1cc(O)c2c(c1)O[C@H](c1ccc(O)c(O)c1)[C@H](O)C2 [(−)-EC, (−)-epicatechin] | 2724.26 ng/mL |  |  |  |  |
| COc1ccc([C@@H]2CC(=O)c3c(O)cc(O)cc3O2)cc1O [HST, hesperetin] | detected in urine, but not quantified |  |  |  |  |

Now from value to molecule, other results behind:

| mean concentration in urine [1] | approximate average daily output in urine [2] [mg] | C max, peak concentration in urine [2, 3] | percentage excreted in urine within 24 h of the administered dose [2] [%] | SMILES | further results |
| --- | --- | --- | --- | --- | --- |
| 73.57 ng/mL |  |  |  | C[C@@H]1O[C@@H](Oc2c(-c3ccc(O)c(O)c3)oc3cc(O)cc(O)c3c2=O)[C@H](O)[C@H](O)[C@H]1O [QUR, quercitrin] |  |
|  | ~0.19 | 780.2 ± 10.39 ng/mL | 1 | C[C@@H]1O[C@@H](OC[C@H]2O[C@@H](Oc3c(-c4ccc(O)c(O)c4)oc4cc(O)cc(O)c4c3=O)[C@H](O)[C@@H](O)[C@@H]2O)[C@H](O)[C@H](O)[C@H]1O [RUT, rutin] | AUC(0-inf) [2]: 12820 ± 78.9 µg·h/mL; AUC(0-t) [2]: 12810 ± 77.3 µg·h/mL; Tmax [2]: 8 h; half-life [2]: 3.98 ± 0.53 h |
|  | ~0.14 | 228.0 ± 5.34 ng/mL | 17 | O=c1c(-c2ccc(O)cc2)coc2cc(O)ccc12 [DA, daidzein] | AUC(0-inf) [2]: 7730 ± 414 µg·h/mL; AUC(0-t) [2]: 7710 ± 410 µg·h/mL; Tmax [2]: 7 h; half-life [2]: 4.43 ± 0.86 h |
